{"source": "paper PMC7641749", "about": "(Nucleic Acids Research, 2020)", "key": {"DROSHA": {"test_system": "DROSHA", "experiment": "Co-IP of overexpressed DROSHA with ERH", "type": "binding, human", "details": "ectopic DROSHA co-expressed with C-terminal tail of DGCR8", "outline": "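HEK293E cells at 50% confluence were transfected with 5 μg total of Flag-, HA- or myc-tagged plasmids using branched/linear PEI (1:1) and harvested after 2 days. Anti-Flag, anti-HA or protein G-bound anti-myc beads were incubated with lysate 1–2 h at 4°C, washed three times and eluted in SDS buffer for western blot.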"}, "DGCR8": {"test_system": "DGCR8", "experiment": "Co-IP of ERH and DGCR8 in DROSHA knock-out cells", "type": "binding, human", "details": "HCT116 DROSHA knock-out cells", "outline": "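HCT116 wild-type and DROSHA knock-out cells were grown in McCoy's 5A with 9% FBS. Proteins were boiled at 95°C for 5 min, separated on 8–16% Tris–glycine gels and transferred to PVDF. Detection was by infrared imaging or chemiluminescence.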"}, "miR-144–451a": {"test_system": "miR-144–451a", "experiment": "ERH rescue experiment, qRT-PCR", "type": "cell-based, human", "details": "ERH ectopically expressed in ERH-depleted HEK293E cells, shERH, n = 3", "outline": "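HEK293E cells at 50% confluence got shERH (3′UTR-targeting) plasmid with Fugene HD for 48 h, then were trypsinized and counted. 4E5 cells were co-transfected with 2.5 μg total of shERH, pri-miRNA expression plasmid and wild-type or homodimerization-mutant ERH plasmid (1:2:2) using 5 μl Fugene HD. Total RNA was harvested 48 h later for qRT-PCR.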"}}}
{"substance": "Enhancer of Rudimentary Homolog [ERH]", "values": [{"measurement": "interaction between DROSHA and ERH", "setting": "DROSHA", "value": "could not detect meaningful interaction"}, {"measurement": "interaction between ERH and DGCR8", "setting": "DGCR8", "value": "not affected by the absence of DROSHA"}, {"measurement": "expression of miR-144", "setting": "miR-144–451a", "value": "without significantly altering miR-144 expression"}, {"measurement": "expression of miR-451a", "setting": "miR-144–451a", "value": "increased the expression of miR-451a"}]}
